Results reported in the array DNA melting data of Ke et al. (doi:10.1101/2024.01.08.574731).

Legend:
[1] = folding enthalpy; higher = less favourable; fluorescence melt of hairpins on a sequencing array, two-state fit; details: sodium 0.088 M
In short: (§1)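 Two-state fits, bootstrapped, provided melting temperature and folding enthalpy from Cy3 fluorescence normalised to pre-quench Cy3 and to control constructs. Library hairpins with annealed Cy3 and quencher oligos were imaged on a sequenced MiSeq flow cell in 50 mM Na-HEPES pH 8.0, 25 mM NaCl, at 2.5 °C intervals up to 60 °C. Four replicates were combined with inverse-variance weighting. A 9.35 °C upward shift was applied to fitted temperatures to match UV melts.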

[2] = melting temperature; fluorescence melt of hairpins on a sequencing array, two-state fit, raised by 9.35 °C to match UV melts; details: sodium 0.088 M
In short: as §1

| Sequence | folding enthalpy [1] [kcal/mol] | Tm [2] [°C] |
| --- | --- | --- |
| GATAACCGAAAGGTCATC (((.(((....))).))) | -21.3 | 37.2 |
| GATCGTGGAAACACGACC (.(((((....))))).) | -13.3 | 41.7 |
| GAAGGCGAAAGCCTTTTC ((((((....)))..))) | -11.1 | 51.3 |
| GTAGCGGGAAACCACTAC ((((.((....)).)))) | -34.1 | 42.2 |
| GTTCGCGAAAGCGCAAAC ((((((....)))..))) | -7.42 | 29 |
| GTTGGCGAAAGCCAAAC ((((((....))).))) | -11.6 | 56.2 |
| GCAGAAGGAAACTTCTAC (.(((((....))))).) | -11.7 | 27.8 |
| GGCGCCGAAAGGCCTGCC ((((((....)))..))) | -16.6 | 50.8 |
| GCGAGATCGAAAGATCGC (((..(((....)))))) | -24.3 | 52.1 |
| GGTCTGAAAAGACC (((((....))))) | -31.1 | 61.7 |
| GTGGGCCGAAAGGCCAC (((.(((....)))))) | -10.7 | 64.9 |
| GTCAGTCCGAAAGGAGAC (((..(((....)))))) | -15.6 | 33.2 |
| GAGTTGGGAAACCAACTC (((((((....))))))) | -39.4 | 62 |
| GAAGAGCGAAAGCTTTTC (((.(((....))).))) | -24.1 | 44.7 |
| GCAAGACGAAAGTCATGC (((.(((....))).))) | -32.2 | 54.4 |
| GACCCGGGAAACCGGGCC (.(((((....))))).) | -12.6 | 53.3 |
| GCAGCCGGAAACGGCCAC (..((((....))))..) | -9.09 | 36.2 |
| GGGAACGAAAGTTTCCCC ((((((....)))..))) | -19.9 | 53.5 |
| GTGCTCGAAAGAGCCCAC ((((((....)))..))) | -8.93 | 35.8 |
| GCTGGCGGAAACGCTAGC (((.(((....))).))) | -40.5 | 59.1 |
| GTTACGGCGAAAGCCAAC (((..(((....)))))) | -8.79 | 25 |
| GCATGGCGAAAGCCTTGC (((.(((....))).))) | -35.4 | 60.8 |
| GCGTCTAGACGC ((((....)))) | -31 | 58.6 |

| Sequence | folding enthalpy [1] [kcal/mol] | Tm [2] [°C] |
| --- | --- | --- |
| GGTCGTGGAAACACAACC (((.(((....))).))) | -27.6 | 42.5 |
| GGTGGAGGAAACTTCGCC ((.(.((....)).).)) | -28.2 | 37.7 |
| GTTCCACGAAAGTGAAAC (((.(((....))).))) | -25.2 | 43.4 |
| GCACGGCGAAAGCAGAGC ((.(.((....)).).)) | -20 | 53 |
| GTGTCCGAAAGGACTCAC ((((((....)))..))) | -10 | 39.4 |
| GAGATCGGAAACGATCTC (((((((....))))))) | -43 | 66.8 |
| GGATGCACGAAAGTGTCC (((..(((....)))))) | -14 | 30.8 |
| CGGCCGGAAACGGCTCCG ((((((....)))..))) | -8.35 | 33.7 |
| ATGATGAAAATCAT (((((....))))) | -15.2 | 39.5 |
| GCGGGAACCCGC ((((....)))) | -26 | 67.8 |
| GCGGCGCGAAAGCACTGC ((.(.((....)).).)) | -29 | 54.6 |
| GCGGCCGAAAGGCTCCGC ((((((....)))..))) | -16.8 | 53.8 |
| GATCCGTGACGGATC ((((((...)))))) | -38.3 | 59.9 |
| GCAGGCGAAAGCCGATGC ((((((....)))..))) | -13.3 | 53.9 |
| GCATGCCGAAAGGCTGC (((.(((....)))))) | -21.6 | 65.7 |
| GGATAAGGAAACCTATCC (((((.(....).))))) | -30.3 | 33.5 |
| GATACCCGAAAGGGAATC (((.(((....))).))) | -23.9 | 48 |
| GGTTACGGAAACGCAACC ((((.((....)).)))) | -32.7 | 46.6 |
| GATCGGGCGTCCGATC ((((((....)))))) | -37.2 | 58.2 |
| GATCGGATTCCGATC ((((((...)))))) | -44.6 | 54.6 |
| GACGAGCGAAAGCTGGTC (((.(((....))).))) | -31.2 | 54.8 |
| GGCGATGGAAACATCACC ((.((((....)))).)) | -30.3 | 46.2 |
| GATCCAGTCGTGGATC ((((((....)))))) | -35.9 | 52.8 |

| Sequence | folding enthalpy [1] [kcal/mol] | Tm [2] [°C] |
| --- | --- | --- |
| GCAGCTGGAAACAGCCAC (..((((....))))..) | -10.6 | 31 |
| GGATGCGAAAGCACTCC ((((((....))).))) | -29 | 49.6 |
| GCCAAGCGAAAGCATCGC ((.(.((....)).).)) | -6.8 | 31.2 |
| ACTCTGAAAAGAGT (((((....))))) | -17.4 | 43.4 |
| GTAGGCGGAAACGCCCAC ((.((((....)))).)) | -10.2 | 41.1 |
| GAGGGGCGAAAGCCCTC (((.(((....)))))) | -10.1 | 55.5 |
| CGTACGGAAACGTTACG ((((((....))).))) | -30.6 | 46.1 |
| GATCCCACCCGGGATC ((((((....)))))) | -41.1 | 60 |
| CGGACGGAAACGTACCCG ((((((....)))..))) | -14.4 | 34.5 |
| GAGAGCGAAAGCTAACTC ((((((....)))..))) | -12.7 | 33 |
| GATCTTGCTGAAGATC ((((((....)))))) | -31.4 | 43.2 |
| GGCTCCGAAAGGACCGCC ((((((....)))..))) | -19.8 | 53.3 |
| GCTATTGGAAACAATAGC (((((((....))))))) | -47.7 | 56 |
| GCCACTCGAAAGAGCGGC (((.(((....))).))) | -46.9 | 61.3 |
| GGGGAGCGAAAGCTTCCC (((.(((....))).))) | -36.5 | 68.2 |
| GGTTACGAAAGTACGACC ((((((....)))..))) | -14.9 | 31.4 |
| GCGCTGCGAAAGCATGGC ((..(((....)))..)) | -19.4 | 43.6 |
| GGGTCGGGAAACCGATCC ((.((((....)))).)) | -47.4 | 57.4 |
| GATCCCGGTGGGGATC ((((((....)))))) | -40.2 | 59.3 |
| GGAACACGAAAGTGGTCC (((.(((....))).))) | -31.7 | 60.7 |
| GAGCTACGAAAGTAACTC (((.(((....))).))) | -25.5 | 42.3 |
| GATCTAGTGTTAGATC ((((((....)))))) | -30 | 40.6 |
| GATCCAGTTTGGATC ((((((...)))))) | -32.4 | 52.6 |

| Sequence | folding enthalpy [1] [kcal/mol] | Tm [2] [°C] |
| --- | --- | --- |
| GGCTGTGGAAACACAACC ((.((((....)))).)) | -31.5 | 44.4 |
| GATCAGTACCCTGATC ((((((....)))))) | -35.6 | 49.4 |
| CTGGGGAAACCCAG (((((....))))) | -25.4 | 53.5 |
| GTAAGTGCGAAAGCATAC (((..(((....)))))) | -11.2 | 27.2 |
| GATCCAGTAATGGATC ((((((....)))))) | -34.2 | 58.7 |
| GGCGACGAAAGTCAAGCC ((((((....)))..))) | -39.6 | 54.7 |
| GGCCTCCGAAAGGATGCC (((.(((....))).))) | -37.2 | 56.5 |
| GATCGACCCCTCGATC ((((((....)))))) | -47.5 | 51.7 |
| GATCACCATTGTGATC ((((((....)))))) | -39.2 | 56.3 |
| GATCTAGGAATAGATC ((((((....)))))) | -29.3 | 42.9 |
| GATCCGCTCTCGGATC ((((((....)))))) | -33.8 | 60 |
| GAGTCTGAAAAGACTC ((((((....)))))) | -38 | 59 |
| GCCATGCGAAAGCAGAGC ((..(((....)))..)) | -17.9 | 44.6 |
| TACAGGAAACTGTA (((((....))))) | -14.5 | 37.7 |
| GGACTACGAAAGTAATCC (((.(((....))).))) | -33.4 | 38.7 |
| GGCCCCCGAAAGGGAGCC (((.(((....))).))) | -27.1 | 66.8 |
| GGAGCCGGAAACGACCCC ((.(.((....)).).)) | -15.5 | 29.4 |
| GATCCTACCCAGGATC ((((((....)))))) | -39.9 | 51.2 |
| GTGAGTGAAAACTCAC ((((((....)))))) | -37.7 | 59.1 |
| GGGCTATCGAAAGATCCC (((..(((....)))))) | -22 | 31.9 |
| GGTGCTACGAAAGTAACC (((..(((....)))))) | -13.5 | 29.1 |
| GCGCAAGGAAACTCGCGC ((((.((....)).)))) | -36.1 | 54.6 |
| GCCGGAGCGAAAGCTGGC (((..(((....)))))) | -21.6 | 55.4 |
